# Source: PubChem BioAssay (Broad Institute)
# Most compounds without a hit are left out; they make up all but 5.8% or so of the library.
# KDM4C inh: KDM4C (human) demethylase inhibition; 96,000 compounds, 0.15% hits; inhibition, % at 12.5 µM; Q9H3R0; AID 720574; GST-KDM4C 2-372, H3K9me3 peptide, LANCE TR-FRET;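 active = mean replicate inhibition above about 25%, with at least 55% of replicates also reaching it, limit read from the data, passing the limit was not always enough; inconclusive = only one of those two conditions met; inactive = neither condition met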
# Target sequence (Q9H3R0 2-372 limits assumed): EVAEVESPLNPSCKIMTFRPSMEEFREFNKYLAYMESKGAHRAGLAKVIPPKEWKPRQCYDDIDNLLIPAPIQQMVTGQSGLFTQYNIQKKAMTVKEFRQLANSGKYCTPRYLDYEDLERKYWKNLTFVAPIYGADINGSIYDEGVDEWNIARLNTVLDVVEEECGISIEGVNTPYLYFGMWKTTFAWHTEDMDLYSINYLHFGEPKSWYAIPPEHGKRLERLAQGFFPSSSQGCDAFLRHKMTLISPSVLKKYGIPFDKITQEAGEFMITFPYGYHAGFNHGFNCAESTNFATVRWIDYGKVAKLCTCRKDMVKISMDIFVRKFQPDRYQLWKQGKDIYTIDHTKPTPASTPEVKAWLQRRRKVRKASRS
#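 Material: GST-tagged GASC-1 (JMJD2C) catalytic fragment, aa 2-372 / Quantity: enzyme final amount 10 nM / Medium: HEPES buffer, pH 7.5, plus ascorbate / Doses: one test concentration per compound / Incubation: 30 min reaction, 60 min detection, RT / Measured by: LANCE TR-FRET / Read-out: inhibition from TR-FRET ratio decrease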
# T cruzi growth-1: T. cruzi proliferation inhibition | T. cruzi beta-gal in NIH3T3, GalScreen luminescence, 90 h | inhibition, % at 8.34 µM | 77,000 compounds, 5.9% hits | AID 624255;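 active = mean inhibition above about 93%, with at least 55% of replicates each passing it, limit read from the data, passing the limit was not always enough; inconclusive = only one of those two conditions holds; inactive = neither condition holds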
# IDH1 mut inh: IDH1 R132H (human) inhibition; 70,000 compounds, 0.18% hits; inhibition, % at 10 µM; O75874; IDH1 R132H reductase, diaphorase/resazurin fluorescence, 60 min; in the data active = inhibition above about 34%; inconclusive = no clear call, values can overlap the other calls; inactive = below about 11%;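 note: 0% = DMSO and 100% = no enzyme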
# Pf Dd2 growth: inhibitors of Plasmodium falciparum Dd2 growth; 94,000 compounds, 2.3% hits; P. falciparum Dd2 growth, SYBR Green, 72 h; active compounds read low; activity change, % at 10 µM; in the data active = activity change below about -80%; inconclusive = no clear call, values can overlap the other calls
# T cruzi growth-2: inhibitors of T. cruzi proliferation | shares compounds with T cruzi growth-1 | T. cruzi beta-gal in NIH3T3, GalScreen luminescence, 90 h | inhibition, % at 8.35 µM | 5,600 compounds, 72% hits | AID 651739;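 active = mean replicate inhibition above about 95% and at least 55% of replicates individually reaching it, limit read from the data; inconclusive = only one of the two criteria is met; inactive = neither criterion is met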
# T cruzi growth-3: Trypanosoma cruzi proliferation inhibition. shares compounds with T cruzi growth-1. T. cruzi beta-gal in NIH3T3, GalScreen luminescence, 90 h. 5,600 compounds, 21% hits. inhibition, % at 2.09 µM;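 active = mean inhibition above about 95%, with at least 55% of replicates also reaching it, limit read from the data; inconclusive = meets just one of the two conditions; inactive = meets neither condition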;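 note: plate controls were neutral control median for no effect and positive control median for full effect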
# 3T3 cytotox: kills mouse NIH/3T3 fibroblasts. NIH/3T3 viability, CellTiter-Glo ATP luminescence, 90 h. cytotoxicity (signal decrease), % at 8.35 µM. shares compounds with T cruzi growth-1. 5,600 compounds, 14% hits. AID 651742;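 active = mean signal decrease across replicates above about 35% based on untreated-well scatter, with enough replicates individually passing, limit read from the data; inconclusive = no rule stated though some were filed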;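 note: 0% = median of neutral control wells and 100% = median of positive control wells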
# NIH3T3 tox 2: cytotoxicity in mouse NIH/3T3 fibroblasts; shares compounds with T cruzi growth-1; NIH/3T3 viability, CellTiter-Glo ATP luminescence, 90 h; inhibition, % at 24.9 µM; 5,600 compounds, 56% hits; AID 651744;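 active = mean loss of cell viability signal at or above a set limit, and enough replicates individually reaching it; inconclusive = meets only the mean limit or only the replicate share; inactive = meets neither condition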;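 note: 0% = median of neutral control wells and 100% = median of positive control wells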
# * marks the source's active call; other numbers are inactive results; ? = inconclusive; . = no result shown.
SMILES,KDM4C inh,T cruzi growth-1,IDH1 mut inh,Pf Dd2 growth,T cruzi growth-2,T cruzi growth-3,3T3 cytotox,NIH3T3 tox 2
O=C(Cc1ccccn1)N1CCCCN2[C@H](CO)[C@@H](c3ccc(-c4ccccc4)cc3)[C@H]2C1,-0.2,-13.7,.,24.4,.,.,.,.
COc1ccc(C#Cc2ccc([C@H]3[C@H](CO)N4CCCCN(C(=O)Cc5ccncc5)C[C@@H]34)cc2)cc1,-2.1,105.9*,.,-62.2,107.7*,81.2,20.4,104.7*
O=C(Cc1ccccc1)N1CCCCN2[C@H](C1)[C@@H](c1ccc(C#CC3(O)CCCC3)cc1)[C@@H]2CO,-0.1,14.9,.,-19.2,.,.,.,.
COc1ccc(-c2ccc([C@@H]3[C@@H](CO)N4CCCCN(C(=O)Cc5ccncc5)C[C@H]34)cc2)cc1,0.5,54.8,.,-47.4,.,.,.,.
O=C(Cc1ccccn1)N1CCCCN2[C@H](CO)[C@@H](c3ccc(C#Cc4ccccc4)cc3)[C@@H]2C1,-0.1,30.3,.,-70.0,.,.,.,.
COc1cccc(-c2ccc([C@@H]3[C@@H](CO)N4CCCCN(C(=O)Cc5ccncc5)C[C@H]34)cc2)c1,-0.3,114.3*,.,-30.9,101.9*,38.4,24.6,38.2*
Cc1ccccc1-c1ccc([C@@H]2[C@H]3CN(C(=O)Cc4ccccn4)CCCCN3[C@H]2CO)cc1,-1.4,98.7*,.,-2.4,67.6,27.1,-6.4,8.7
COc1ccc(-c2ccc([C@H]3[C@H]4CN(C(=O)Cc5ccncc5)CCCCN4[C@H]3CO)cc2)cc1,-1.0,69.7,.,-3.6,.,.,.,.
O=C(Cc1ccccn1)N1CCCCN2[C@H](CO)[C@H](c3ccc(-c4ccccc4)cc3)[C@@H]2C1,-1.2,?,.,7.5,102.8*,43.7,4.3,0.1
COc1ccc(C#Cc2ccc([C@@H]3[C@H](CO)N4CCCCN(C(=O)Cc5ccncc5)C[C@@H]34)cc2)cc1,0.4,111.8*,.,-71.0,103.2*,86.2,14.8,104.4*
C[C@H]1CN([C@@H](C)CO)C(=O)CCCn2cc(nn2)CO[C@H]1CN(C)C(=O)Oc1cccc2ccccc12,-0.3,116.7*,0.3,-14.6,52.5,13.2,10.5,24.0
COc1cccc(-c2ccc([C@H]3[C@@H](CO)N4CCCCN(C(=O)Cc5ccncc5)C[C@@H]34)cc2)c1,0.0,110.8*,.,-50.7,110.4*,49.1,12.3,23.5
COc1ccc(C#Cc2ccc([C@@H]3[C@@H](CO)N4CCCCN(C(=O)Cc5cccnc5)C[C@H]34)cc2)cc1,0.2,100.2*,.,-40.2,106.2*,37.8,24.4,105.1*
COc1ccc(C#Cc2ccc([C@@H]3[C@H](CO)N4CCCCN(C(=O)Cc5cccnc5)C[C@@H]34)cc2)cc1,-1.1,112.1*,.,-15.7,106.6*,90.4,39.0*,103.7*
C=CCN1CCC23c4c5ccc(O)c4OC2/C(=N\NC(=O)c2ccccc2)CCC3(O)C1C5 (stereo unspecified),.,.,-2.6,.,.,.,.,.
COc1cccc(-c2ccc([C@@H]3[C@H](CO)N4CCCCN(C(=O)Cc5ccncc5)C[C@@H]34)cc2)c1,-0.7,?,.,-43.9,82.9,18.4,8.8,35.4*
O=C(Cc1ccccn1)N1CCCCN2[C@@H](CO)[C@H](c3ccc(C#Cc4ccccc4)cc3)[C@@H]2C1,-1.5,114.3*,.,-20.0,109.3*,52.7,38.8*,105.3*
Cc1ccccc1-c1ccc([C@H]2[C@@H](CO)N3CCCCN(C(=O)Cc4ccccn4)C[C@@H]23)cc1,0.8,102.8*,.,5.8,96.5*,85.5,23.0,?
CN1CCC2(c3cccc(O)c3)Cc3nc4ccccc4cc3CC2C1 (stereo unspecified),.,.,0.6,.,.,.,.,.
CC[C@@H]1/C=C\C=C\C[C@H](C)[C@@H](O)[C@](C)(O)C(=O)[C@H](C)[C@@H](O)[C@H](C)C(=O)[C@H](C)[C@@H](O)[C@H](C)/C=C/C(=O)O[C@H]2[C@@H](C)[C@@H](CC1)O[C@@]1(CC[C@@H](C)[C@@H](C[C@H](C)O)O1)[C@@H]2C,.,.,0.0,.,.,.,.,.
O=C(Cc1ccccn1)N1CCCCN2[C@H](CO)[C@H](c3ccc(C#Cc4ccccc4)cc3)[C@H]2C1,-1.1,105.0*,.,-40.7,102.0*,61.9,52.4*,107.2*
O=C(Cc1ccccn1)N1CCCCN2[C@@H](CO)[C@H](c3ccc(-c4ccccc4)cc3)[C@@H]2C1,-0.6,104.9*,.,-12.9,?,75.4,17.0,22.8
COc1cccc(-c2ccc([C@H]3[C@@H](CO)N4CCCCN(C(=O)Cc5ccncc5)C[C@H]34)cc2)c1,-0.8,107.4*,.,-39.1,109.6*,61.4,20.4,48.4*
Cc1ccccc1-c1ccc([C@H]2[C@H]3CN(C(=O)Cc4ccccn4)CCCCN3[C@H]2CO)cc1,-0.9,?,.,-11.5,51.2,-0.6,-17.1,8.3
COc1cccc(-c2ccc([C@H]3[C@H](CO)N4CCCCN(C(=O)Cc5ccncc5)C[C@@H]34)cc2)c1,0.4,72.7,.,-39.9,.,.,.,.
SMILES,KDM4C inh,T cruzi growth-1,IDH1 mut inh,Pf Dd2 growth,T cruzi growth-2,T cruzi growth-3,3T3 cytotox,NIH3T3 tox 2
O=C(Cc1ccccn1)N1CCCCN2[C@H](CO)[C@@H](c3ccc(C#Cc4ccccc4)cc3)[C@H]2C1,1.0,105.6*,.,-34.0,96.9*,40.6,40.8*,105.5*
CC(C)C1(NC(=O)C2CC3c4cccc5[nH]cc(c45)CC3N(C)C2)OC2(O)C3CCCN3C(=O)C(Cc3ccccc3)N2C1=O (stereo unspecified),.,.,-2.1,.,.,.,.,.
COc1cccc(-c2ccc([C@@H]3[C@@H](CO)N4CCCCN(C(=O)Cc5ccncc5)C[C@@H]34)cc2)c1,-0.1,63.4,.,-51.7,.,.,.,.
C=CCN1CC[C@]2(C)c3cc(O)ccc3CC1[C@@H]2C,.,.,0.2,.,.,.,.,.
CO/C1=C/C(C)=C/[C@@H](C)[C@@H](O)[C@@H](C)C/C(C)=C/C=C\[C@H](OC)[C@@H]([C@@H](C)[C@@H](O)[C@H](C)[C@@]2(O)C[C@@H](O)[C@H](C)[C@@H](C(C)C)O2)OC1=O,.,.,1.5,.,.,.,.,.
O=C(Cc1cccnc1)N1CCCCN2[C@H](CO)[C@@H](c3ccc(/C=C/c4ccccc4)cc3)[C@H]2C1,-0.8,105.1*,.,9.0,108.7*,72.6,33.2,103.6*
CC(=O)c1c(C)n(Cc2ccccc2)c2c(Cl)c(Cl)c(Cl)c(OCC(=O)O)c12,.,.,2.6,.,.,.,.,.
O=C(Cc1cccnc1)N1CCCCN2[C@H](CO)[C@H](c3ccc(/C=C/c4ccccc4)cc3)[C@H]2C1,0.2,-215.0,.,-44.2,.,.,.,.
